Experimental data taken from ChEMBL document CHEMBL1137220, “2-(2-(dimethylaminomethyl)phenoxy)-5-iodophenylamine: an improved serotonin transporter imaging agent” (J Med Chem, 2004).

Key:
[1] = Biodistribution in rat kidney was determined after 60 min of intravenous administration of the compound; [125I]- is used as radioactive isotope; format: ADME, organism-based; conditions: in vivo, 1 h
Procedure, shortened: (§1)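 Rats under ether anesthesia, three per group, received 10 μCi tracer in 0.2 mL saline into the femoral vein. They were killed by cardiac excision under ether at each time point. Organs were removed, weighed and counted. Percent dose per organ was calculated against a 1%-of-injected-dose standard counted at the same time.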

[2] = Biodistribution in rat liver was determined after 24 hours of intravenous administration of the compound; [125I]- is used as radioactive isotope; format: ADME, organism-based; conditions: in vivo; procedure, shortened: as §1
[3] = Biodistribution in rat muscle was determined after 2 min of intravenous administration of the compound; [125I]- is used as radioactive isotope; format: ADME, organism-based, Muscle tissue; conditions: in vivo
Procedure, shortened: (§2)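 Rats, three per group, under ether anaesthesia, received 10 μCi of [¹²⁵I]-labelled tracer in 0.2 mL saline into the femoral vein. They were killed by cardiac excision under ether at each time point. Organs were removed, weighed and counted. Percent dose per organ was calculated against counts of a 1% aliquot of the injected dose (100-fold diluted) counted at the same time.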

[4] = Regional brain distribution in rat striatum was determined after 2 min of intravenous administration of the compound; [125I]- is used as radioactive isotope; format: ADME, tissue-based; conditions: in vivo
Procedure, shortened: (§3)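 Rats, three per group, injected with 10 μCi tracer in 0.2 mL saline via the femoral vein under ether anesthesia and killed by cardiac excision at the stated time. Cortex (frontal plus occipital), striatum, hippocampus, cerebellum and hypothalamus were dissected, weighed and gamma-counted. Values are % dose/g, calculated by comparison with counts of a 100-fold diluted aliquot of the injected dose.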

[5] = Regional brain distribution in rat cerebellum was determined after 24 hours of intravenous administration of the compound; [125I]- is used as radioactive isotope; format: ADME, tissue-based; conditions: in vivo; procedure, shortened: as §3
[6] = Distribution ratio in cortex and cerebellum was determined after 30 min of intravenous administration of the compound; [125I]- is used as radioactive isotope; format: ADME, tissue-based; conditions: rat, 0.5 h
Procedure, shortened: (§4)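 After femoral-vein injection of 10 μCi [¹²⁵I] tracer in 0.2 mL saline under ether anaesthesia (three rats per group), brain regions were dissected, weighed and counted: cortex (frontal plus occipital), hippocampus, hypothalamus and cerebellum. %dose/g was calculated against a diluted injected-dose standard. Ratio = (region − cerebellum)/cerebellum on a %dose/g basis, with cerebellum as the background region.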

[7] = Biodistribution in rat spleen was determined after 60 min of intravenous administration of the compound; [125I]- is used as radioactive isotope; format: ADME, organism-based; conditions: in vivo, 1 h; procedure, shortened: as §2
[8] = Distribution ratio in hypothalamus and cerebellum was determined after 120 min of intravenous administration of the compound; [125I]- is used as radioactive isotope; format: ADME, tissue-based; conditions: rat, 2 h; procedure, shortened: as §4
[9] = Distribution ratio in hypothalamus and cerebellum was determined after 240 min of intravenous administration of the compound; [125I]- is used as radioactive isotope; format: ADME, tissue-based; conditions: rat, 4 h; procedure, shortened: as §4
[10] = Biodistribution in rat muscle was determined after 24 hours of intravenous administration of the compound; [125I]- is used as radioactive isotope; format: ADME, organism-based, Muscle tissue; conditions: in vivo; procedure, shortened: as §2
[11] = Regional brain distribution in rat hippocampus was determined after 6 hours of intravenous administration of the compound; [125I]- is used as radioactive isotope; format: ADME, tissue-based; conditions: in vivo; procedure, shortened: as §3
[12] = Biodistribution in rat kidney was determined after 24 hours of intravenous administration of the compound; [125I]- is used as radioactive isotope; format: ADME, organism-based; conditions: in vivo; procedure, shortened: as §1
[13] = Biodistribution in rat blood was determined after 30 min of intravenous administration of the compound; [125I]- is used as radioactive isotope; format: ADME, organism-based; conditions: in vivo, 0.5 h; procedure, shortened: as §1
[14] = Biodistribution in rat skin was determined after 6 hours of intravenous administration of the compound; [125I]- is used as radioactive isotope; format: ADME, organism-based, Zone of skin; conditions: in vivo; procedure, shortened: as §2
[15] = Regional brain distribution in rat cortex was determined after 2 min of intravenous administration of the compound; [125I]- is used as radioactive isotope; format: ADME; conditions: in vivo; procedure, shortened: as §3
[16] = Biodistribution in rat thyroid was determined after 24 hours of intravenous administration of the compound; [125I]- is used as radioactive isotope; format: ADME, organism-based, Thyroid gland; conditions: in vivo; procedure, shortened: as §2

SMILES: CN(C)Cc1ccccc1Oc1ccc(I)cc1N
- Dose [1]: 1.67%
- Dose [2]: 1.83%
- Dose [3]: 25.9%
- Dose/g [4]: 0.77%
- Dose/g [5]: 0.0049%
- Dose/g [6]: 0.96%
- Dose [7]: 0.47%
- Dose/g [8]: 3.49%
- Dose/g [9]: 4.49%
- Dose [10]: 1.13%
- Dose/g [11]: 0.059%
- Dose [12]: 0.17%
- Dose [13]: 4.56%
- Dose [14]: 15.5%
- Dose/g [15]: 1.16%
- Dose [16]: 4.61%
